Data on two compounds can be found in ChEMBL document CHEMBL4680109, “A road map for prioritizing warheads for cysteine targeting covalent inhibitors” (Eur J Med Chem, 2018).

Molecules are shown by their SMILES.

The subject of data set [1] is Escherichia coli. Nature of the data set: Inhibition of Escherichia coli MurA assessed as residual activity at 100 uM using UNAG and PEP as substrate preincubated for 30 mins in presence of UNAG followed by PEP addition and measured after 15 mins in presence of 5 mM cysteine by malachite green colorimetric assay relative to control. Conditions: time 45.0 min. In short, it runs like this:
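MurA from E. coli, with the enzyme diluted in Hepes pH 7.8 containing cysteine (15 mM in buffer, giving 5 mM in incubation). Preincubated with UNAG and compound for 30 min at 37 °C, then PEP added and reacted 15 min at 37 °C. Phosphate read by malachite green at 650 nm. Duplicates; residual activity is versus DMSO control.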

A short description of data set [2]: Inhibition of Staphylococcus aureus MurA expressed in Escherichia coli using UNAG and PEP as substrate preincubated for 30 mins in presence of UNAG followed by PEP addition and measured after 15 mins by malachite green colorimetric assay. In outline: (§1)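 IC50 from MurA (E. coli or S. aureus) residual activities at seven compound concentrations. Conditions: 30 min preincubation with UNAG at 37 °C, then PEP, 15 min at 37 °C, in 50 mM Hepes pH 7.8, 0.005% Triton X-114 and 5% DMSO. Malachite green read at 650 nm. Values are means of duplicates.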

In data set [3] the target is Cathepsin B (Homo sapiens) (UniProt P07858). Nature of the data set: Inhibition of recombinant cathepsin B (unknown origin) exopeptidase activity expressed in Escherichia coli assessed as residual activity at 100 uM using Abz-GIVRAK(Dnp)-OH as substrate preincubated for 30 mins under shaking in presence of 5 mM cysteine followed by substrate addition relative to control.

Another data set relates to Staphylococcus aureus. Put plainly: Inhibition of Staphylococcus aureus MurA expressed in Escherichia coli assessed as residual activity at 100 uM using UNAG and PEP as substrate preincubated for 30 mins in presence of UNAG followed by PEP addition and measured after 15 mins by malachite green colorimetric assay relative to control. Conditions: time 45.0 min.
Data set [4] has as its system Escherichia coli. Nature of the data set: Inhibition of Escherichia coli MurA assessed as residual activity at 250 uM using UNAG and PEP as substrate preincubated for 30 mins in presence of UNAG followed by PEP addition and measured after 15 mins by malachite green colorimetric assay relative to control. The note with it: time 45.0 min.
Data set [5] relates to Escherichia coli. Put plainly: Inhibition of Escherichia coli MurA assessed as residual activity at 100 uM using UNAG and PEP as substrate preincubated for 30 mins in presence of UNAG followed by PEP addition and measured after 15 mins by malachite green colorimetric assay relative to control. The note with it: time 45.0 min.
The nature of data set [6]: Inhibition of Escherichia coli MurA using UNAG and PEP as substrate preincubated for 30 mins in presence of UNAG followed by PEP addition and measured after 15 mins by malachite green colorimetric assay. In outline: as §1
The target in data set [7] is Cathepsin B (Homo sapiens) (UniProt P07858). Put plainly: Inhibition of recombinant cathepsin B (unknown origin) endopeptidase activity expressed in Escherichia coli assessed as residual activity at 100 uM using Z-RR-AMC as substrate preincubated for 30 mins under shaking in presence of 5 mM cysteine followed by substrate addition relative to control.
Data set [8] in a line: Inhibition of recombinant cathepsin X (unknown origin) expressed in Pichia pastoris assessed as residual activity at 100 uM using Abz-Fek(Dnp)-OH as substrate preincubated for 30 mins under shaking in presence of 5 mM cysteine followed by substrate addition relative to control. Conditions: Homo sapiens.
A short description of data set [9]: Drug degradation in pH 7.4 PBS buffer at 100 uM measured up to 24 hrs by LC-MS/MS analysis. It is filed as physicochemical. Conditions: pH 7.4, 24 h.

For `CCOC(=O)C#CC(F)(F)F`, the Activity stood at 98% in the data set with Escherichia coli [1]; 89% in data set [3]; 31% in the data set on Staphylococcus aureus; 100% with Escherichia coli [4]; 15% with Escherichia coli [5]; 100% in [7]. Besides, the Activity in [8] came to 99%. The half-maximal inhibitory concentration (IC50) turned out to be 47 µM in data set [2] and 24 µM in data set [6].
With `C=CC(=O)N1CCC(Cc2ccccc2)CC1`, the Stabilty entry in data set [9] is on record as “Unstable”.
